Measurements as given in ChEMBL document CHEMBL1144714, “Reaction of rosmarinic acid with nitrite ions in acidic conditions: discovery of nitro- and dinitrorosmarinic acids as new anti-HIV-1 agents” (J Med Chem, 2008).

Columns and labels:
[1] = Cytotoxicity against human MT4 cells by MTT method; type: cell-based
Summary of the method: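 Uninfected MT-4 lymphocytes run in parallel with the antiviral assay, with 5-fold serial compound dilutions. Viability read by MTT reduction to formazan, measured spectrophotometrically. CC50 = concentration reducing MT-4 viability by 50%.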

[2] = target: T1, Human immunodeficiency virus type 1 integrase (Human immunodeficiency virus 1, UniProt Q7ZJM1); assay: Inhibition of HIV1 integrase strand transfer activity using labelled oligonucleotide substrate by ELISA
T1 sequence (Q7ZJM1 whole entry): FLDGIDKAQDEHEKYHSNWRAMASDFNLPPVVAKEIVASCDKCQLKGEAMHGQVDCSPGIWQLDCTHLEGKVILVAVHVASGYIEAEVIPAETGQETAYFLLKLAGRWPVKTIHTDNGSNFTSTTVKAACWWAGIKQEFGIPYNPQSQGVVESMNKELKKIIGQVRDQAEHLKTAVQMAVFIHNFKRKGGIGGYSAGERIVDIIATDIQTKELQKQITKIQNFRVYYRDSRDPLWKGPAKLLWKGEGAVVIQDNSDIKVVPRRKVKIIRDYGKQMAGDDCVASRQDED

Albumin = Albumin (Bos taurus, UniProt P02769); assay: Binding affinity to BSA by fluorescence quenching assay; type: ADME; details: cattle, isolated protein
Sequence of Albumin (P02769 whole entry): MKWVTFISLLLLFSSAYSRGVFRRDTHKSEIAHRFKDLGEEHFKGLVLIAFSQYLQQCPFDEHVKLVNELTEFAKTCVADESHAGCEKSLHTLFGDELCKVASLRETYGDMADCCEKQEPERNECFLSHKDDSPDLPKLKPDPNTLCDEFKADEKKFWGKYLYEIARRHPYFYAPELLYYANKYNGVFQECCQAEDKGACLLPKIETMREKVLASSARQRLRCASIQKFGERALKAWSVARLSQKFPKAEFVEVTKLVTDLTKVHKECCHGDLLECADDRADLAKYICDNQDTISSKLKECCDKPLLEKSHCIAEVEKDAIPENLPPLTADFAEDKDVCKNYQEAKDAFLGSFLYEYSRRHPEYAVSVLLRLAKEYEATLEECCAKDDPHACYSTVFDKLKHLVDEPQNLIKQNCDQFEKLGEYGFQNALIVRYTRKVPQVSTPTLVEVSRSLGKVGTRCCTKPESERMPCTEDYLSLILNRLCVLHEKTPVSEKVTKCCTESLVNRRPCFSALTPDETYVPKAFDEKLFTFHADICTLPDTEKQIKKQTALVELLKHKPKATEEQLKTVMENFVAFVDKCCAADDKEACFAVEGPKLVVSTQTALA
Summary of the method: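 BSA tryptophan fluorescence quenching at pH 7.4 on binding of the compound. Data fitted as Stern–Volmer plots, and the slope of the linear fit was taken as the quenching constant.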

[3] = target: T1, Human immunodeficiency virus type 1 integrase; assay: Inhibition of HIV1 integrase 3'-processing activity using labelled oligonucleotide substrate by ELISA
[4] = target: T1, Human immunodeficiency virus type 1 integrase; assay: Inhibition of HIV1 integrase using labelled oligonucleotide substrate in presence of bovine serum albumin by ELISA
[5] = Selectivity index, ratio of CC50 for human MT4 cells to EC50 for HIV1 3B; type: functional
Summary of the method: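 Ratio CC50/EC50 from parallel MT-4/MTT assays. CC50 comes from uninfected MT-4 cells and EC50 from MT-4 cells infected with 100–300 CCID50 of HIV-1 IIIB. Both assays used 5-fold serial dilutions.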

[6] = system: Human immunodeficiency virus 1; assay: Antiviral activity against HIV1 3B infected in human MT4 cells assessed as reduction of virus-induced cytopathogenicity by MTT assay; type: functional, organism-based; details: Human immunodeficiency virus 1, 3B
Summary of the method: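 MT-4 lymphocytes infected with 100–300 CCID50 of HIV-1 IIIB stock (CCID50 titrated on MT-4 cells), in the presence of 5-fold serial compound dilutions. Protection against virus-induced cytopathic effect read by MTT reduction to formazan, measured spectrophotometrically. EC50 = concentration giving 50% protection against CPE.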

[7] = target: T1, Human immunodeficiency virus type 1 integrase; assay: Inhibition of HIV1 integrase using labelled oligonucleotide substrate by ELISA
[8] = target: T1, Human immunodeficiency virus type 1 integrase; assay: Inhibition of HIV1 integrase using labelled U5A/U5B double stranded DNA substrate
[9] = target: Human immunodeficiency virus type 1 reverse transcriptase (Human immunodeficiency virus 1, UniProt Q72547); assay: Inhibition of HIV1 reverse transcriptase

Row | SMILES | CC50 [1] [µM] | IC50 [2] [µM] | K (Albumin) | IC50 [3] [µM] | IC50 [4] [µM] | Ratio CC50/EC50 [5] | EC50 [6] [µM] | IC50 [7] [µM] | IC50 [8] [µM] | IC50 [9] [µM]
1 | O=C(/C=C/c1cc(O)c(O)cc1[N+](=O)[O-])O[C@H](Cc1cc(O)c(O)cc1[N+](=O)[O-])C(=O)O | 45.5 | 0.07 | 3300 10^3/M | 52.2 | 20.8 | 3.8 | 12 | 0.15 | 0.03 | –
2 | O=C(/C=C/c1ccc(O)c(O)c1)O[C@H](Cc1cc(O)c(O)cc1[N+](=O)[O-])C(=O)O | 160 | 3.7 | 17460 10^3/M | > 247 | 54.7 | 4 | 39 | 1.4 | 0.026 | –
3 | O=C(NCc1ccc(F)cc1)c1nc(N2CCCCS2(=O)=O)c2cccnc2c1O | 2.2 | – | – | – | – | 457 | – | – | – | –
4 | O=C(/C=C/c1ccc(O)c(O)c1)O[C@H](Cc1ccc(O)c(O)c1)C(=O)O [ROSMARINIC ACID] | 55 | – | – | – | 63.5 | – | > 55 | – | – | 100
